Reference: ChEMBL document CHEMBL1149055, “Spiroquinazoline, a novel substance P inhibitor with a new carbon skeleton, isolated from Aspergillus flavipes” (J Nat Prod, 1994)
Active and inactive are the calls of the source. The calls are words filed in the database; no cut-off is given here.

molecular target: T1, Substance-P receptor (Homo sapiens, UniProt P25103); assay: Displacement of [3H]substance P from NK1 receptor in human astrocytoma cells; type: cell-based
Procedure, shortened: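 Whole human astrocytoma cells; inhibition of [³H]-SP binding reported as a Ki in μM.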

T1 sequence (P25103 whole entry): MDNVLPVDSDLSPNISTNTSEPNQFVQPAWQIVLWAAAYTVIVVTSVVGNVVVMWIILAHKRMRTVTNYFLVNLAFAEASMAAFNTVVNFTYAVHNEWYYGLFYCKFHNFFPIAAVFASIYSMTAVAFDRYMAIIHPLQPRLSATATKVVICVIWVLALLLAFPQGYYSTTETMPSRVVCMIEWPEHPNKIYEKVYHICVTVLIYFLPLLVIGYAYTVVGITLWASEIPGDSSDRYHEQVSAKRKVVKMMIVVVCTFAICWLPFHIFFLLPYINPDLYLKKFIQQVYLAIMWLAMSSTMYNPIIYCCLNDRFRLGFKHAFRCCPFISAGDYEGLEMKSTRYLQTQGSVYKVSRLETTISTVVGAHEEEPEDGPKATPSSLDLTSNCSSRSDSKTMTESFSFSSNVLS

Row | SMILES | Ki
1 | C=CC(C)(C)[C@@]12C[C@H]3C(=O)Nc4ccccc4C(=O)N3[C@@H]1N(C(C)=O)c1ccccc12 [ACYL ASZONALENIN] | 170 µM
2 | C[C@@]12NC(=O)[C@@H](C[C@@]13c1ccccc1N1C(=O)CN[C@@H]13)n1c2nc2ccccc2c1=O [SPIROQUINAZOLINE] | 95 µM

molecular target: T1, Substance-P receptor; assay: Displacement of [3H]substance P from NK1 receptor in human astrocytoma cells at 200 uM; type: cell-based

Row | SMILES | Activity
3 | O=C1N[C@@H](Cc2ccccc2)C(=O)N2CCC[C@@H]12 | inactive
4 | O=C1N[C@@H](Cc2ccc(O)cc2)C(=O)N2CCC[C@H]12 | inactive
5 | CC(C)C[C@@H]1NC(=O)[C@@H]2CCCN2C1=O | inactive
6 | CC(C)[C@@H]1NC(=O)[C@H]2CCCN2C1=O | inactive
7 | O=C(N[C@H](CO)Cc1ccccc1)c1ccccc1 | inactive
8 | O=C1N[C@@H](Cc2c[nH]c3ccccc23)C(=O)Nc2ccccc21 | inactive
9 | C[C@H]1N[C@H]2N(C1=O)c1ccccc1[C@@]21C[C@@H]2C(=O)N[C@](C)(O1)c1nc3ccccc3c(=O)n12 | inactive
10 | O=C1N[C@@H](Cc2ccc(O)cc2)C(=O)N2CCC[C@@H]12 | inactive
11 | O=C1N[C@@H](Cc2ccccc2)C(=O)N2CCC[C@H]12 | inactive
12 | CC(C)[C@@H]1NC(=O)[C@@H]2CCCN2C1=O | inactive
